Laboratory results from ChEMBL document CHEMBL2331396, “Exploration of 1-(3-chloro-4-(4-oxo-4H-chromen-2-yl)phenyl)-3-phenylurea derivatives as selective dual inhibitors of Raf1 and JNK1 kinases for anti-tumor treatment” (Bioorg Med Chem, 2013).
Calls of active or inactive are those of the source. The rule behind the calls is not given here.

Experiments:
[1] = Cytotoxicity against human HL7702 cells assessed as inhibition rate at 100 uM measured after 48 hrs by MTT assay; format: cell-based, L02; conditions: read-out: INH
In short: (§1)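 Normal liver cells were grown in DMEM with 10% FBS plus penicillin/streptomycin at 37 °C, 5% CO₂. They were seeded at 5 × 10⁵ cells/mL and incubated 24 h. Compounds from DMSO stock were added at final 50 or 100 µM (DMSO <1%), in triplicate, for 48 h. MTT was added for 4 h, formazan dissolved in DMSO, A495 read, and inhibition rate calculated.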

[2] = Cytotoxicity against human QSG7701 cells assessed as inhibition rate at 100 uM measured after 48 hrs by MTT assay; format: cell-based; conditions: read-out: INH; in short: as §1
[3] = Cytotoxicity against human HL7702 cells assessed as inhibition rate at 50 uM measured after 48 hrs by MTT assay; format: cell-based, L02; conditions: read-out: INH; in short: as §1
[4] = Cytotoxicity against human QSG7701 cells assessed as inhibition rate at 50 uM measured after 48 hrs by MTT assay; format: cell-based; conditions: read-out: INH; in short: as §1
[5] = test system: HCT-116; experiment: Antiproliferative activity against human HCT116 cells assessed as growth inhibition measured after 48 hrs by MTT assay; format: functional, cell-based; conditions: HCT-116, 48 h
In short: (§2)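 Compounds dissolved in DMSO and diluted in medium to final 0.5–50 µM (final DMSO <1%). Cells were grown in DMEM with 10% FBS, penicillin and streptomycin at 37 °C, 5% CO₂. They were seeded at 5 × 10⁵ cells/mL, incubated 24 h, then treated in triplicate per concentration for 48 h. MTT was added for 4 h, formazan dissolved in DMSO, absorbance read at 495 nm, and IC50 derived.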

[6] = test system: A549; experiment: Antiproliferative activity against human A549 cells assessed as growth inhibition measured after 48 hrs by MTT assay; format: functional, cell-based; conditions: A549, 48 h; in short: as §2
[7] = test system: HepG2; experiment: Antiproliferative activity against human HepG2 cells assessed as growth inhibition measured after 48 hrs by MTT assay; format: functional, cell-based; conditions: HepG2, 48 h; in short: as §2
[8] = test system: HepG2; experiment: Cell cycle arrest in human HepG2 cells assessed as cells at G2+M phase at 10 uM measured after 48 hrs by flow cytometric analysis; format: functional
[9] = test system: HepG2; experiment: Cell cycle arrest in human HepG2 cells assessed as cells at S phase at 10 uM measured after 48 hrs by flow cytometric analysis; format: functional
[10] = test system: HepG2; experiment: Cell cycle arrest in human HepG2 cells assessed as cells at G0/G1 phase at 10 uM measured after 48 hrs by flow cytometric analysis; format: functional
[11] = test system: HepG2; experiment: Cell cycle arrest in human HepG2 cells assessed as cells at G2+M phase at 10 uM measured after 36 hrs by flow cytometric analysis; format: functional
[12] = test system: HepG2; experiment: Cell cycle arrest in human HepG2 cells assessed as cells at S phase at 10 uM measured after 36 hrs by flow cytometric analysis; format: functional
[13] = test system: HepG2; experiment: Cell cycle arrest in human HepG2 cells assessed as cells at G0/G1 phase at 10 uM measured after 36 hrs by flow cytometric analysis; format: functional
[14] = test system: HepG2; experiment: Cell cycle arrest in human HepG2 cells assessed as cells at G2+M phase at 10 uM measured after 24 hrs by flow cytometric analysis; format: functional
[15] = test system: HepG2; experiment: Cell cycle arrest in human HepG2 cells assessed as cells at S phase at 10 uM measured after 24 hrs by flow cytometric analysis; format: functional
[16] = test system: HepG2; experiment: Cell cycle arrest in human HepG2 cells assessed as cells at G0/G1 phase at 10 uM measured after 24 hrs by flow cytometric analysis; format: functional
[17] = test system: HepG2; experiment: Cell cycle arrest in human HepG2 cells assessed as cells at G2+M phase at 10 uM measured after 12 hrs by flow cytometric analysis; format: functional
[18] = test system: HepG2; experiment: Cell cycle arrest in human HepG2 cells assessed as cells at S phase at 10 uM measured after 12 hrs by flow cytometric analysis; format: functional
[19] = test system: HepG2; experiment: Cell cycle arrest in human HepG2 cells assessed as cells at G0/G1 phase at 10 uM measured after 12 hrs by flow cytometric analysis; format: functional
[20] = test system: HepG2; experiment: Induction of human HepG2 cells assessed as early apoptotic cells at 10 uM measured after 48 hrs by Annexin VFITC/PI assay; format: functional
[21] = test system: HepG2; experiment: Induction of human HepG2 cells assessed as early apoptotic cells at 10 uM measured after 24 hrs by Annexin VFITC/PI assay; format: functional
[22] = test system: HepG2; experiment: Induction of human HepG2 cells assessed as early apoptotic cells at 10 uM measured after 36 hrs by Annexin VFITC/PI assay; format: functional
[23] = test system: HepG2; experiment: Induction of human HepG2 cells assessed as early apoptotic cells at 10 uM measured after 12 hrs by Annexin VFITC/PI assay; format: functional
[24] = test system: HepG2; experiment: Induction of human HepG2 cells assessed as late apoptotic cells at 10 uM measured after 48 hrs by Annexin VFITC/PI assay; format: functional
[25] = test system: HepG2; experiment: Induction of human HepG2 cells assessed as late apoptotic cells at 10 uM measured after 36 hrs by Annexin VFITC/PI assay; format: functional
[26] = test system: HepG2; experiment: Induction of human HepG2 cells assessed as late apoptotic cells at 10 uM measured after 24 hrs by Annexin VFITC/PI assay; format: functional
[27] = test system: HepG2; experiment: Induction of human HepG2 cells assessed as late apoptotic cells at 10 uM measured after 12 hrs by Annexin VFITC/PI assay; format: functional
[28] = target: Mitogen-activated protein kinase 8 (Homo sapiens) (UniProt P45983); experiment: Inhibition of JNK1 in human HepG2 cells assessed as inhibition of methyl methane sulfonate-induced c-Jun phosphorylation at 100 uM measured after 2 hrs by Western blot analysis; format: cell-based
Sequence of Mitogen-activated protein kinase 8 (Homo sapiens) (P45983 whole entry): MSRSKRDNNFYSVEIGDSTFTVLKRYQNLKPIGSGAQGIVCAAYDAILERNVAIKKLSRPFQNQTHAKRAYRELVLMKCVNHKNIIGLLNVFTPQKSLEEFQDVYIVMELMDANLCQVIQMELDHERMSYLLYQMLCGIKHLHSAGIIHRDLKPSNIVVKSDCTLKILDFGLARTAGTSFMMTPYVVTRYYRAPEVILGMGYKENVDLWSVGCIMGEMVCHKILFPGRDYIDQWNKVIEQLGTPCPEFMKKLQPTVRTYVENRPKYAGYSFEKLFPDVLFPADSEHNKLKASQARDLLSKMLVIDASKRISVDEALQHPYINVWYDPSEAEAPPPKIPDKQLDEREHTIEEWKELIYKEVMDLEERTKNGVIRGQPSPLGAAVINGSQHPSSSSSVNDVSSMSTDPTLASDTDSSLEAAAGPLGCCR
In short: (§3)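 Cells were lysed on ice for 50 min in HEPES pH 7.9/KCl/EDTA/NP-40 buffer with Na₃VO₄, NaF and protease inhibitors. Protein was quantified by Coomassie, run on 15% SDS-PAGE and transferred to PVDF. Membranes were blocked in 5% milk for 2 h and probed with total/phospho ERK1/2 or c-Jun antibodies for 2 h at room temperature. Detection was by HRP secondary antibody and chemiluminescence.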

[29] = target: Mitogen-activated protein kinase 8 (Homo sapiens) (UniProt P45983); experiment: Inhibition of JNK1 in human HepG2 cells assessed as c-Jun phosphorylation at 10 uM measured after 2 hrs by Western blot analysis; format: cell-based; in short: as §3
[30] = target: RAF proto-oncogene serine/threonine-protein kinase (Homo sapiens) (UniProt P04049); experiment: Inhibition of Raf1 in human HepG2 cells assessed as ERK1/2 phosphorylation at 10 uM measured after 2 hrs by Western blot analysis; format: cell-based; conditions: in the assay text read “4 hrs” for “2 hrs”; in short: as §3
Sequence of RAF proto-oncogene serine/threonine-protein kinase (Homo sapiens) (P04049 whole entry): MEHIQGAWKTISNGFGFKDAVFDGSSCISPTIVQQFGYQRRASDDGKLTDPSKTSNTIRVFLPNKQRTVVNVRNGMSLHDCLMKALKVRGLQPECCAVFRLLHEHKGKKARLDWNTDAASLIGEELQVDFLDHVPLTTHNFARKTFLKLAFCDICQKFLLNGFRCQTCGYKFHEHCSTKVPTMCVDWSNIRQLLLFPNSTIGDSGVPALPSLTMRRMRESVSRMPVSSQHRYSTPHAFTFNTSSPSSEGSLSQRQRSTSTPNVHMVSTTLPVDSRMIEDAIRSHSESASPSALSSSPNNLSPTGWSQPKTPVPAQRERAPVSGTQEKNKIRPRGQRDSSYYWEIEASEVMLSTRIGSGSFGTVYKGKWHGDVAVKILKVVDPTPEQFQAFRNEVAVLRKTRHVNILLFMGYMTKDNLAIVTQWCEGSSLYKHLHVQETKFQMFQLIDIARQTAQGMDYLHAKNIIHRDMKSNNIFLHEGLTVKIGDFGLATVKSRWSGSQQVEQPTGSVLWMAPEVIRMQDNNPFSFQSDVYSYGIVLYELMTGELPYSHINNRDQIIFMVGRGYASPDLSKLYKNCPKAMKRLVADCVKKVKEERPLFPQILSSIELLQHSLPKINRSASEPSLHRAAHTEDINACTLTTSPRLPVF

[31] = target: Mitogen-activated protein kinase 3 (Homo sapiens) (UniProt P27361); experiment: Inhibition of ERK1 (unknown origin) at 50 uM
Sequence of Mitogen-activated protein kinase 3 (Homo sapiens) (P27361 whole entry): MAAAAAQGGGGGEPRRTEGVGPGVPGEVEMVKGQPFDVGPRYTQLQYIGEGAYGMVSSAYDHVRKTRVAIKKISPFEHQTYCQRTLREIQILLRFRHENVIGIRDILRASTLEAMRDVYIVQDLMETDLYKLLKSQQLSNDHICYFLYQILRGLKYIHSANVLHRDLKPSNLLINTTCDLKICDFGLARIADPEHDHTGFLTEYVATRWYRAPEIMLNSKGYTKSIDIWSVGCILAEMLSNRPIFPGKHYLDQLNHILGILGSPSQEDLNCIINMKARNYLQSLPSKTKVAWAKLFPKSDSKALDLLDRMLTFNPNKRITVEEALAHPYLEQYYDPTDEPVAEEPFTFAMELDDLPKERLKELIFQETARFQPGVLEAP
In short: (§4)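 Luminescent Kinase-Glo Plus assay. Enzyme, substrate, ATP and compound were mixed in pH 7.4 buffer containing 25 mM HEPES and 10 mM MgCl2, then incubated at 30 °C for 1 h. An equal volume of Kinase-Glo Plus reagent stopped the reaction before luminescence was read. Signal tracks remaining ATP and runs inversely to kinase activity; results are given as percent inhibition.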

[32] = target: RAF proto-oncogene serine/threonine-protein kinase (Homo sapiens) (UniProt P04049); experiment: Inhibition of Raf1 (unknown origin) at 50 uM
In short: (§5)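 Kinase-Glo Plus luminescent assay. Enzyme, substrate, ATP and compound were mixed in 25 mM HEPES pH 7.4 with 10 mM MgCl₂ and incubated 1 h at 30 °C. The reaction was stopped with an equal volume of Kinase-Glo Plus reagent. Luminescence reflects remaining ATP, inversely related to kinase activity, and is reported as percent inhibition at a single concentration.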

[33] = target: Mitogen-activated protein kinase 8 (Homo sapiens) (UniProt P45983); experiment: Inhibition of JNK1 (unknown origin) at 50 uM; in short: as §4
[34] = target: Mitogen-activated protein kinase 14 (Homo sapiens) (UniProt Q16539); experiment: Inhibition of p38-alpha (unknown origin) at 50 uM; in short: as §5
Sequence of Mitogen-activated protein kinase 14 (Homo sapiens) (Q16539 whole entry): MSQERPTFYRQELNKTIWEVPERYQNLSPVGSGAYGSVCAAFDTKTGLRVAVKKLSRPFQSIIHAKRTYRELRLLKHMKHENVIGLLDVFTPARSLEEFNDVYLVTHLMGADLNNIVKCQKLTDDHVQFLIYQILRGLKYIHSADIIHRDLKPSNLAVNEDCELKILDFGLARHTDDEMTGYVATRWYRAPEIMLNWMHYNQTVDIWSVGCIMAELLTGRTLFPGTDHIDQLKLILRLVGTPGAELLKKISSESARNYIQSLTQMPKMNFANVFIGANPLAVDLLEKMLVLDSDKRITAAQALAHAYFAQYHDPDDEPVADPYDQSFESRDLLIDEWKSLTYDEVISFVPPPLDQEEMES

[35] = target: Mitogen-activated protein kinase 1 (Homo sapiens) (UniProt P28482); conditions: at 50 µM
Sequence of Mitogen-activated protein kinase 1 (Homo sapiens) (P28482 whole entry): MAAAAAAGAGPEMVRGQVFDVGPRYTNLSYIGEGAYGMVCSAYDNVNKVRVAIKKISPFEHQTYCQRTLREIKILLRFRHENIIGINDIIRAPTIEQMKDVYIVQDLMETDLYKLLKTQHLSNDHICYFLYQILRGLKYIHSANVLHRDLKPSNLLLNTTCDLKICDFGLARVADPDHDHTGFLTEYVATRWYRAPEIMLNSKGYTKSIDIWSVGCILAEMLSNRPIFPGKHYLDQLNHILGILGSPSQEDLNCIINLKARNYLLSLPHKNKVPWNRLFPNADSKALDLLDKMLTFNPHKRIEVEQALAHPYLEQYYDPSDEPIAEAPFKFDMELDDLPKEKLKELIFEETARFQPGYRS

CCc1ccc2oc(-c3ccc(NC(=O)Cc4ccc(F)cc4)cc3Cl)cc(=O)c2c1
cytotoxicity at 48 h, 100 µM [1]: 45.2%
cytotoxicity at 48 h, 100 µM [2]: 36.9%
cytotoxicity at 48 h, 50 µM [3]: 29.1%
cytotoxicity at 48 h, 50 µM [4]: 16.2%
IC50 [5]: > 50 µM
IC50 [6]: > 50 µM
IC50 [7]: > 50 µM

O=C(Nc1cccc(Cl)c1)Nc1ccc(-c2cc(=O)c3ccccc3o2)c(Cl)c1
cytotoxicity at 48 h, 100 µM [1]: 47.1%
cytotoxicity at 48 h, 100 µM [2]: 62.4%
cytotoxicity at 48 h, 50 µM [3]: 26.8%
cytotoxicity at 48 h, 50 µM [4]: 48.9%
IC50 [5]: 25.4 µM
IC50 [6]: 14 µM
IC50 [7]: 9.7 µM

CCc1ccc2oc(-c3ccc(NC(=O)Nc4ccc(Cl)cc4)cc3Cl)cc(=O)c2c1
Activity [8]: 13.43%
Activity [9]: 20.57%
Activity [10]: 52.83%
Activity [11]: 9.14%
Activity [12]: 24.69%
Activity [13]: 52.83%
Activity [14]: 9.38%
Activity [15]: 21.77%
Activity [16]: 62.29%
Activity [17]: 8.81%
Activity [18]: 19.92%
Activity [19]: 69.43%
Activity [20]: 0.55%
Activity [21]: 0.44%
Activity [22]: 0.46%
Activity [23]: 0.27%
Activity [24]: 1.28%
Activity [25]: 1.37%
Activity [26]: 1.2%
Activity [27]: 1.22%
cytotoxicity at 48 h, 100 µM [1]: 28.3%
cytotoxicity at 48 h, 100 µM [2]: 31.8%
cytotoxicity at 48 h, 50 µM [3]: 18.7%
cytotoxicity at 48 h, 50 µM [4]: 23.7%
IC50 [5]: 28.7 µM
IC50 [6]: > 50 µM
IC50 [7]: 8.3 µM
inhibition [28]: Active
inhibition [29]: inactive
inhibition [30]: Active
inhibition [31]: inactive
inhibition [32]: 65.6%
inhibition [33]: 67.4%
inhibition [34]: 13.5%
inhibition [35]: inactive

COc1ccc2oc(-c3ccc(NC(=O)Nc4ccc(Cl)c(Cl)c4)cc3Cl)cc(=O)c2c1
cytotoxicity at 48 h, 100 µM [1]: 77.9%
cytotoxicity at 48 h, 100 µM [2]: 42.5%
cytotoxicity at 48 h, 50 µM [3]: 66.4%
cytotoxicity at 48 h, 50 µM [4]: 13.2%
IC50 [5]: 8.6 µM
IC50 [6]: 15.6 µM
IC50 [7]: 9.9 µM

COc1ccc2oc(-c3ccc(NC(=O)Nc4cccc(Cl)c4)cc3Cl)cc(=O)c2c1
cytotoxicity at 48 h, 100 µM [1]: 40.6%
cytotoxicity at 48 h, 100 µM [2]: 30.1%
cytotoxicity at 48 h, 50 µM [3]: 35.7%
cytotoxicity at 48 h, 50 µM [4]: 15.9%
IC50 [5]: 9.6 µM
IC50 [6]: 11 µM
IC50 [7]: 26.3 µM

CNC(=O)c1cc(Oc2ccc(NC(=O)Nc3ccc(Cl)c(C(F)(F)F)c3)cc2)ccn1 [SORAFENIB]
cytotoxicity at 48 h, 100 µM [1]: 20.2%
cytotoxicity at 48 h, 100 µM [2]: 23.2%
cytotoxicity at 48 h, 50 µM [3]: 5.3%
cytotoxicity at 48 h, 50 µM [4]: 4.2%
IC50 [5]: 2.3 µM
IC50 [6]: 4.5 µM
IC50 [7]: 5 µM
inhibition [32]: 101%

CN[C@@H]1C[C@H]2O[C@@](C)([C@@H]1OC)n1c3ccccc3c3c4c(c5c6ccccc6n2c5c31)C(=O)NC4
inhibition [31]: 99.4%
inhibition [33]: 96%
